Screens (PubChem BioAssay)
CAL PDZ FP-1: inhibitors of human CAL PDZ peptide binding. Q9HD26. purified CAL PDZ, TMR-peptide fluorescence polarization, 1 h. inhibition, % at 20 µM. actives 0.02% (n = 330,000). AID 504414;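 active means highest replicate inhibition of at least 40%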;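 further: plate controls were DMSO neutral control wells for no effect and unlabeled competitor peptide control wells for full effect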
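Test system: purified CerCALP PDZ construct; Compound dosing: one concentration, 20 µM compound; Also added: TMR-labelled reporter peptide T*-PRC34 bound in PDZ groove; Read-out: inhibition from polarization loss; Controls: unlabelled peptide and DMSO controls; Signal: FP readout, S and P plane fluorescence; Incubation: 1 h at RT.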
PvdQ acylase: blocks Pseudomonas aeruginosa PvdQ acylase activity. purified PvdQ acylase, fluorescence plate reader. actives 0.063% (n = 340,000). inhibition, % at 10 µM. AID 488965; in the data active means inhibition above about 30%, passing the limit was not always enough;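 further: 0% = vehicle neutral wells and 100% = reference inhibitor wells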
CDK5 p35 inh: inhibitors of human CDK5/p35 kinase | Recombinant CDK5/p35, ADP-Glo luminescence, 60 min | inhibition, % at 10 µM | actives 0.01% (n = 330,000);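 active means highest replicate inhibition of at least 50% and at least 75% of replicates reaching 50%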;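 further: plate controls were DMSO neutral control for no effect and GW8510 at 10 µM for full effect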
Target sequence (Q00535 whole entry, looked up): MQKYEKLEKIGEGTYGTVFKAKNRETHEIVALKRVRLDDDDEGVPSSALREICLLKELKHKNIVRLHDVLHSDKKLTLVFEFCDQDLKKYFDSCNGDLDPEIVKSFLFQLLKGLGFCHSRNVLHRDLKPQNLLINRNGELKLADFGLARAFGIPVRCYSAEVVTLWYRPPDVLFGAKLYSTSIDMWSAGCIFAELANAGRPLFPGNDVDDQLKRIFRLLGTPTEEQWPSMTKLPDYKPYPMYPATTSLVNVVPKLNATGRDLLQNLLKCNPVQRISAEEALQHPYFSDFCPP
Target sequence (Q15078 whole entry, looked up): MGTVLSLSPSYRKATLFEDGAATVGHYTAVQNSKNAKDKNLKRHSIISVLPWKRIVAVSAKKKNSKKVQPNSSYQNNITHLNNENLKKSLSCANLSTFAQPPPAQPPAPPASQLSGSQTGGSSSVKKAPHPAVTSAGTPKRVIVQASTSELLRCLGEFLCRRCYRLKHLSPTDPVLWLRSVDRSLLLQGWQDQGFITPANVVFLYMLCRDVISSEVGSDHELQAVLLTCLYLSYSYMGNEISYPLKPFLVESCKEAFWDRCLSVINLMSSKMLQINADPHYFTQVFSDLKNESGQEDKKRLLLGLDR
CAL PDZ FP-2: inhibitors of human CAL PDZ peptide binding. actives 0.92% (n = 300,000). Q9HD26. inhibition, % at 24.9 µM. purified CAL PDZ, TMR-peptide fluorescence polarization, 1 h;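 active means mean inhibition of at least 30% with at least half of replicates also reaching 30%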;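 further: 0% = DMSO neutral control and 100% = excess unlabeled competitor peptide PRC23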
Tb MetRS inh: Trypanosoma brucei MetRS inhibition; purified T. brucei MetRS, ATP depletion, Kinase-Glo luminescence; inhibition, % at 11.9 µM; actives 0.4% (n = 360,000); AID 624268;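 active means inhibition above a per-plate cutoff of the control wells' mean inhibition plus 3 SD, cut at about 5.5% in these data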;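 further: 0% = DMSO wells median and 100% = median of wells with control inhibitor compound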
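System: purified T. brucei MetRS enzyme / Detection: Kinase-Glo luciferase luminescence reporting remaining unconsumed ATP / Medium: HEPES buffer with MgCl2, KCl, DTT, spermine, BSA, pyrophosphatase / Replication: singlicate, one well per compound / Evaluation: percent inhibition relative to median high and low control wells / Schedule: 2 h aminoacylation at 25 °C after 15 min preincubation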
Dyrk1A ADPGlo: Dyrk1A (rat) kinase inhibition | ADP-Glo luminescence, NFATc1 peptide | Q63470 | inhibition, % at 12.5 µM | actives 0.43% (n = 310,000); in the data active means inhibition above about 50%;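 further: plate controls were vehicle with enzyme for no effect and no enzyme for full effect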
Tb MetRS conf: Trypanosoma brucei MetRS inhibition confirmed; shares compounds with Tb MetRS inh; T. brucei MetRS enzyme, luminescence (ATP depletion); inhibition, % at 11.9 µM; actives 93% (n = 1,400); AID 624412; in the data active means inhibition above about 7%
Jurkat tox: counter-screen for T. brucei MetRS inhibitors: Jurkat cell cytotoxicity; shares compounds with Tb MetRS inh; Jurkat cells viability, ATP luminescence; inhibition, % at 8.3 µM; actives 12% (n = 1,400); in the data active means inhibition above about 15%;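 further: 0% = vehicle and 100% = reference inhibitor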
Tb MetRS inh FP: T. brucei MetRS inhibition, orthogonal assay. shares compounds with Tb MetRS inh. purified T. brucei MetRS, fluorescence polarization. inhibition, % at 11.9 µM. actives 44% (n = 1,400); in the data active means inhibition above about 17%;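 further: 0% = vehicle wells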
* = called active by the depositor; nt = not tested or not shown. Hits are enriched below; roughly 1.4% of the tested compounds scored in any of these assays.

SMILES	CAL PDZ FP-1	PvdQ acylase	CDK5 p35 inh	CAL PDZ FP-2	Tb MetRS inh	Dyrk1A ADPGlo	Tb MetRS conf	Jurkat tox	Tb MetRS inh FP
Cc1cc(Cl)ccc1OCCCC(=O)NN	-0.6	-7.1	-0.2	nt	-0.3	0.0	nt	nt	nt
c1ccc2[nH]c(CSc3nnc(-c4ccncc4)o3)nc2c1	0.0	-7.9	-1.3	-1.0	1.9	7.1	nt	nt	nt
O=C(CSc1nc2ccc(Cl)cc2[nH]1)NCCc1ccccc1	-0.2	-5.6	-0.3	nt	42.5*	1.0	57.9*	-2.5	32.8*
CN(C(=O)CSc1nc2ccc(Cl)cc2[nH]1)C1CCS(=O)(=O)C1 (stereo unspecified)	-0.1	5.8	-1.0	-2.0	10.5*	nt	36.2*	3.8	24.1*
CCNC(=O)CCCOc1ccc(Cl)cc1Cl	nt	-9.5	0.1	-3.8	6.3*	-5.0	14.1*	3.0	7.7
NC(=S)Nc1cccc(-c2n[nH]c(=S)o2)c1	-0.4	3.2	0.5	-2.7	13.6*	5.7	35.4*	0.8	16.8*
Cc1cn(CC(=O)NCc2nc3ccccc3[nH]2)c(=O)[nH]c1=O	nt	nt	nt	nt	0.5	nt	nt	nt	nt
Cc1ccc(C(=O)NNC(=O)c2ccc(-n3cncn3)c([N+](=O)[O-])c2)cc1	-1.1	-6.3	-0.3	4.3	10.6*	-4.0	41.3*	-6.3	19.9*
CC(C)(C)c1ccc(C(=O)N2[C@H](COCc3ccccc3)C=CS2(=O)=O)cc1	nt	nt	nt	nt	-1.1	nt	nt	nt	nt
O=C(NCc1ccccc1)c1cc(C2CCCN(S(=O)(=O)c3cccs3)C2)on1 (stereo unspecified)	nt	nt	nt	nt	-0.1	nt	nt	nt	nt
CCCOC(=O)c1ccc(-c2ccc(C=O)o2)cc1	-2.3	12.2	-1.2	-5.6	-0.3	-2.2	nt	nt	nt
O=C(Nc1ccccc1)Nc1cc(OCC(F)(F)F)cc(OCC(F)(F)F)c1	-3.0	-8.8	-3.0	-4.7	6.9*	2.7	15.0*	89.1*	71.8*
O=C(CSc1nnc2c(n1)[nH]c1ccccc12)Nc1ccc2c(c1)OCO2	-2.9	-0.5	-0.9	nt	75.6*	5.4	83.0*	6.0	70.6*
CCCCNC(=S)N/N=C/C1=CCC2CC1C2(C)C (stereo unspecified)	-0.4	-11.1	0.0	-4.7	-0.1	5.5	nt	nt	nt
Cc1noc(NS(=O)(=O)c2ccc(NC(=O)CCCOc3ccc(Cl)cc3Cl)cc2)c1C	-0.2	28.6	-2.6	-2.9	7.6*	-2.8	13.6*	3.4	13.3
O=C(CSc1nnc2c(n1)[nH]c1ccccc12)Nc1nncs1	-3.3	-11.8	-1.6	0.2	24.5*	1.2	43.3*	-2.6	19.2*
COc1ccc(-c2coc3c(C(=O)Nc4cccc(C(C)=O)c4)cccc23)c(C)c1	nt	nt	nt	nt	7.6*	nt	1.5	7.9	21.5*
O=C(NCCC1=CCCCC1)c1ccc(-n2cncn2)c([N+](=O)[O-])c1	-0.1	-12.7	-2.0	-3.0	14.7*	8.7	32.5*	-1.2	19.8*
C[C@H](CO)N1C[C@H](C)[C@@H](CN(C)S(=O)(=O)c2ccccc2)Oc2ccc(NC(=O)Nc3ccccc3)cc2C1=O	-1.7	4.1	6.1	-5.4	7.2*	-0.9	18.9*	-2.8	2.9
CCOC(=O)C1=CC[C@@H](c2ccccc2)N(S(=O)(=O)c2ccc(C)cc2)[C@H]1C=C(C)C	nt	nt	nt	nt	-0.4	nt	nt	nt	nt
COc1ccc(Cl)cc1N1CC(c2nc3ccccc3[nH]2)CC1=O (stereo unspecified)	-1.9	-16.6	-1.0	nt	5.7*	1.2	10.1*	12.1	5.0
COc1cccc(CNC(=O)CSc2nc3ccc(C)cc3[nH]2)c1	-1.8	8.3	-0.9	-1.3	5.8*	1.0	20.3*	-3.2	8.0
c1ccc(CNc2nc(NCCc3ccncc3)c3sccc3n2)cc1	nt	nt	nt	nt	11.6*	nt	33.5*	9.3	19.2*
C[C@H](CO)N1C[C@H](C)[C@@H](CN(C)C(=O)Nc2ccc(C(F)(F)F)cc2)Oc2ccc(NC(=O)Nc3ccccc3)cc2C1=O	-1.1	-2.3	1.3	-3.4	6.1*	nt	18.3*	6.8	13.4
C(=C/c1nccc2c1[nH]c1ccccc12)/c1ccc2c(c1)OCO2	nt	-19.8	-0.1	-11.9	5.9*	11.7	3.4	42.0*	91.0*
SMILES	CAL PDZ FP-1	PvdQ acylase	CDK5 p35 inh	CAL PDZ FP-2	Tb MetRS inh	Dyrk1A ADPGlo	Tb MetRS conf	Jurkat tox	Tb MetRS inh FP
O=C(CSc1nc2ccc(Cl)cc2[nH]1)NCCc1ccc(Cl)cc1	-4.3	-21.1	1.2	3.4	62.5*	-1.6	72.1*	5.1	41.0*
C[C@H]1CN([C@@H](C)CO)S(=O)(=O)c2ccc(Br)cc2O[C@@H]1CN(C)Cc1cccc(F)c1	nt	nt	nt	nt	-0.6	nt	nt	nt	nt
CC(C)CC1NC(=O)N(CC(=O)NC2CCCCC2)C1=O (stereo unspecified)	-1.2	-13.6	2.5	0.0	-0.1	-1.3	nt	nt	nt
Cc1ccc(-c2nc3ccccn3c2C=O)cc1	-2.2	4.4	5.3	0.0	-0.1	1.3	nt	nt	nt
O=C(CSc1ncc(-c2ccccc2)[nH]1)Nc1cccc(O)c1	-1.0	-6.1	0.5	0.2	5.6*	6.6	13.4*	7.8	4.7
CCOC(=O)[C@]12CCCC=C1N(CCC1=CCCCC1)C(=O)[C@H](CC(=O)N1CCC(c3ccccc3)CC1)C2	nt	nt	nt	nt	0.3	nt	nt	nt	nt
CN(c1cccc(Cl)c1)S(=O)(=O)c1cccc(C(=O)Nc2nc3ccccc3[nH]2)c1	-2.5	-3.6	-1.5	-1.8	33.0*	9.4	44.1*	67.9*	21.9*
Cc1ccc(S(=O)(=O)N2CCOCC2)cc1NC(=O)COC(=O)c1ccc(OCc2c(C)noc2C)cc1	-1.1	-5.2	-0.7	4.4	0.1	-4.8	nt	nt	nt
Cc1ccc(CS(=O)Cc2ccc(C(=O)NCc3ccccc3)o2)cc1 (stereo unspecified)	-0.3	7.3	0.7	2.9	-0.5	-0.3	nt	nt	nt
CCCOc1ccc(/C=N/NC(=O)CSc2ccccn2)cc1OC	-0.2	-3.7	0.8	nt	-0.5	3.1	nt	nt	nt
Cc1ccc(NC(=O)c2cc(Cl)ccc2[N+](=O)[O-])cc1C	-2.7	-3.4	0.1	nt	-0.2	-6.0	nt	nt	nt
O=C(Nc1ccc(Cl)cc1)c1ccc(-n2cncn2)c([N+](=O)[O-])c1	-0.9	-8.7	0.1	-1.0	42.3*	-5.0	62.1*	8.7	33.0*
O=C(CSc1nnc(Nc2ccccc2)s1)Nc1ccc(S(=O)(=O)N2CCOCC2)cc1	-1.2	-10.7	0.6	-1.9	13.2*	2.9	29.0*	12.3	19.1*
O=C(O)CCC1C(=O)NC(=O)CC1c1ccccc1 (stereo unspecified)	nt	nt	nt	nt	0.1	nt	nt	nt	nt
